# Source: ChEMBL document CHEMBL3763081, “Synthesis, evaluation and structure-activity relationship of new 3-carboxamide coumarins as FXIIa inhibitors” (Eur J Med Chem, 2016)
# pIC50: −log10 of the molar value.
# Tests used:
# [1] = target: T1, Coagulation factor XII (Homo sapiens) (UniProt P00748); test: Inhibition of human factor 12a using S-2302 as substrate assessed as para-nitroaniline release at 50 uM preincubated for 10 mins followed by substrate addition measured after 30 mins by HPLC-UV analysis
# T1 sequence (whole entry): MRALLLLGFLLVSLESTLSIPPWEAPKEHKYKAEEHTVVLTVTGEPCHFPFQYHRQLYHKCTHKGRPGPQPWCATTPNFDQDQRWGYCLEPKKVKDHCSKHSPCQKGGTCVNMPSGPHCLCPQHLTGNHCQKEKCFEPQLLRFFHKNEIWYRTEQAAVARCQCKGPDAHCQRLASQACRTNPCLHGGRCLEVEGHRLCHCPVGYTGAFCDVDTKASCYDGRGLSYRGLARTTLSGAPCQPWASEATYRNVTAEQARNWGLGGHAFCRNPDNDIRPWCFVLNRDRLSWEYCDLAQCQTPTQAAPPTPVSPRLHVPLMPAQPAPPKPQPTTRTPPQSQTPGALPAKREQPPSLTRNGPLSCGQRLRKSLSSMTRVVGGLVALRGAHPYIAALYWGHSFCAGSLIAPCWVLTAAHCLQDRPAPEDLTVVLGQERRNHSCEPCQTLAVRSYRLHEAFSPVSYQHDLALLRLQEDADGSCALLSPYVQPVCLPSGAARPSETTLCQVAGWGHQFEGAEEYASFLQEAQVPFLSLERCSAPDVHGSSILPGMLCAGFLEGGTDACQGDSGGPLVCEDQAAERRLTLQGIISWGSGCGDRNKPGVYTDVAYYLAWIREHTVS
# Outline: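 Human FXIIa 145 nM in 0.5 mM Tris-Imidazole, 0.15 M NaCl, pH 7.9, preincubated 10 min at 25 C with compound (DMSO). S-2302 (2.5 mM) added and hydrolysis run 30 min, then stopped with 10% acetic acid. Wells diluted 1:1 in acetonitrile. Released p-NA quantified by C18 HPLC-UV at 375 nm (AUC). % inhibition = [1-(AUCdrug/AUCvehicle)]*100.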
# [2] = Solubility of compound at pH 6.5; type: physicochemical; conditions: buffer
# [3] = target: Prothrombin (Homo sapiens) (UniProt P00734); test: Inhibition of human thrombin using S-2238 as substrate at 100 uM preincubated for 10 mins followed by substrate addition measured for 5 mins by microplate reader analysis
# Outline: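 Compound (DMSO) preincubated 10 min at 25 C, then S-2238 (2.5 mM). OD405 monitored continuously for 5 min. Slope-based % inhibition against vehicle control.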
# [4] = target: Coagulation factor X (Homo sapiens) (UniProt P00742); test: Inhibition of human factor 10a using S-2765 as substrate at 100 uM preincubated for 10 mins followed by substrate addition measured for 5 mins by microplate reader analysis
# Outline: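 Compound added from DMSO and held with enzyme 10 min at 25 C. S-2765 (1 mM) then added and OD405 followed continuously for 5 min. % inhibition = [1-(slope inhibitor/slope vehicle)]*100.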
# [5] = target: Plasma kallikrein (Homo sapiens) (UniProt P03952); test: Inhibition of human plasma kallikrein using S-2302 as substrate at 100 uM preincubated for 10 mins followed by substrate addition measured for 5 mins by microplate reader analysis; type: cell-free
# Outline: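 Human plasma kallikrein 50 nM in 0.05 M Tris-HCl, 0.5 mM EDTA, 0.05% Tween 20, 0.15 M NaCl, pH 7.4. 10 min preincubation with compound at 25 C, then S-2302 (4 mM). OD405 read continuously for 5 min. % inhibition = [1-(slope inhibitor/slope vehicle)]*100.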
# Coagulation factor XII = target: T2, Coagulation factor XII (Homo sapiens, UniProt P00748); test: Inhibition of human factor 12a using S-2302 as substrate assessed as para-nitroaniline release preincubated for 10 mins followed by substrate addition measured after 30 mins by HPLC-UV analysis
# T2 sequence (P00748 whole entry): T1 sequence (whole entry)
# Outline: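 FXIIa IC50 assay. Human enzyme 145 nM in Tris-Imidazole/NaCl buffer, pH 7.9, 10 min at 25 C with compound, then S-2302 (2.5 mM) for 30 min and acetic acid stop. p-NA AUC measured by HPLC-UV at 375 nm. Nine concentrations from 100 nM upward, in duplicate. Sigmoid fit of % inhibition vs log concentration by non-linear regression; values reported as mean with 95% CI.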
# [6] = target: T3, Coagulation factor VII (Homo sapiens) (UniProt P08709); test: Inhibition of human factor 7a using chromozymt-PA as substrate at 100 uM preincubated for 10 mins followed by substrate addition measured for 10 mins by microplate reader analysis
# T3 sequence (whole entry): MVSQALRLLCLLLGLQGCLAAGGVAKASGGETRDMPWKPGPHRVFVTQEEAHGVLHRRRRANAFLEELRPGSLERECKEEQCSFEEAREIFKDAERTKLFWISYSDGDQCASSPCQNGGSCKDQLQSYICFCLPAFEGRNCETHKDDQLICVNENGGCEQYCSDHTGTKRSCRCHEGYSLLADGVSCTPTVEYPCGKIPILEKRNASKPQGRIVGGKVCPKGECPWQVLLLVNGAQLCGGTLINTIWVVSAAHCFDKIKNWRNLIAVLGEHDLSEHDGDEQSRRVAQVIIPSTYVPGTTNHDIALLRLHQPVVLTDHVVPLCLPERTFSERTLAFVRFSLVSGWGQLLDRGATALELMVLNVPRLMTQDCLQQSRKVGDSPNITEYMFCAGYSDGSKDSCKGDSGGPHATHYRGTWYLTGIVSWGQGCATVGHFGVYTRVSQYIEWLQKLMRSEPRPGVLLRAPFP
# Outline: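 Compound preincubated 10 min at 25 C. Chromozym t-PA (5 mM) added and OD405 monitored continuously for 10 min. Inhibition from slope ratio against vehicle.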
# Chain of Plasma kallikrein (Homo sapiens) (P03952 20-390 limits assumed): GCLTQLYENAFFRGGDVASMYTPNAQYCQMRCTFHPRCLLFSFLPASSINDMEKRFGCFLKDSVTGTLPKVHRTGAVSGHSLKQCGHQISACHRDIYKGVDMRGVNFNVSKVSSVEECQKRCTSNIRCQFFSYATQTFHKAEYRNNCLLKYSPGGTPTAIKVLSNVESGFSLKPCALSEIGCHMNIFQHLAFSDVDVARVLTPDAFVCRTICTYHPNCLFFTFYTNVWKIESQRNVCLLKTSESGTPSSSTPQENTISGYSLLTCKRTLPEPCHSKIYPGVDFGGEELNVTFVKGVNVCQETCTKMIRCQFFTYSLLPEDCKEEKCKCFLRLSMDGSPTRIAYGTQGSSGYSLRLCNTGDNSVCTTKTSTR
# Chain of Plasma kallikrein (Homo sapiens) (P03952 391-638 limits assumed): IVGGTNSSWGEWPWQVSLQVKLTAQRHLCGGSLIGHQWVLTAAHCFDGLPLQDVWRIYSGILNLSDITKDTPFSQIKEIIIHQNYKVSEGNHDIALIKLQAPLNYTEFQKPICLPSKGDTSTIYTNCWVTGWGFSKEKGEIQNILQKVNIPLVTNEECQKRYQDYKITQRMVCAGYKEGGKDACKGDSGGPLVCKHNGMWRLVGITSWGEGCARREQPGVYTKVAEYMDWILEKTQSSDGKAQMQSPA
# Chain of Coagulation factor X (Homo sapiens) (P00742 41-179 limits assumed): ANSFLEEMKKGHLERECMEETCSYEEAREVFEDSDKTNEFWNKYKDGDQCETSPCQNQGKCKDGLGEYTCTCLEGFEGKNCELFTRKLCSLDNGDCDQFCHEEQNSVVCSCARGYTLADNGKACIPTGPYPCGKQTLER
# Chain of Coagulation factor X (Homo sapiens) (P00742 235-488 limits assumed): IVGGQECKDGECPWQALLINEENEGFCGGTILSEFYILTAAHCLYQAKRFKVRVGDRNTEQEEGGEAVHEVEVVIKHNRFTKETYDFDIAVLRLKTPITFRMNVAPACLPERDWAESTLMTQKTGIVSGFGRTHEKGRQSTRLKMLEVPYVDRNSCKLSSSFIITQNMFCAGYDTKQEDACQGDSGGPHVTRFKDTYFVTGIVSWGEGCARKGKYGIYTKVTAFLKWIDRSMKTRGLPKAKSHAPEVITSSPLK
smiles,measurement,setting,value
O=C(NCCN1CCOCC1)c1cc2cc(Br)cc(Br)c2oc1=O,inhibition,[1],14%
same,solubility,[2],500 µg/mL
O=C(Nc1ccccc1)c1cc2cc(CN3CCCC3)ccc2oc1=O,inhibition,[1],21%
same,solubility,[2],3400 µg/mL
CN(C)CCNC(=O)c1cc2cc(Br)cc(Br)c2oc1=O,inhibition,[1],30%
same,solubility,[2],3000 µg/mL
O=C(Nc1cccc(O)c1)c1cc2cc(Cl)cc(Br)c2oc1=O,inhibition,[1],90%
same,inhibition,[3],< 10%
same,inhibition,[4],< 10%
same,inhibition,[5],< 10%
same,pIC50,Coagulation factor XII,4.47
same,inhibition,[6],< 10%
same,solubility,[2],1.4 µg/mL
Cl.NCc1ccc2oc(=O)c(C(=O)Nc3ccccc3)cc2c1,inhibition,[1],26%
same,solubility,[2],9900 µg/mL
O=C(NCCN1CCOCC1)c1cc2cc(Cl)cc(Cl)c2oc1=O,inhibition,[1],20%
same,solubility,[2],400 µg/mL
O=C(Nc1ccc(Cl)cc1O)c1cc2cc(Cl)cc(Br)c2oc1=O,inhibition,[1],99%
same,inhibition,[3],< 10%
same,inhibition,[4],< 10%
same,inhibition,[5],< 10%
same,pIC50,Coagulation factor XII,5.10
same,inhibition,[6],< 10%
same,solubility,[2],0.11 µg/mL
O=C(O)c1cc(Cl)ccc1NC(=O)c1cc2cc(Cl)cc(Br)c2oc1=O,inhibition,[1],75%
same,solubility,[2],36 µg/mL
O=C(Nc1ccccc1O)c1cc2cc(Cl)cc(Br)c2oc1=O,inhibition,[1],99%
same,inhibition,[3],< 10%
same,inhibition,[4],< 10%
same,inhibition,[5],< 10%
same,pIC50,Coagulation factor XII,5.15
same,inhibition,[6],< 10%
same,solubility,[2],0.71 µg/mL
O=C(Nc1ccccc1)c1cc2cc(CN3CCOCC3)ccc2oc1=O,inhibition,[1],18%
same,solubility,[2],48 µg/mL
O=C(Nc1ccc(O)cc1)c1cc2cc(Cl)cc(Br)c2oc1=O,inhibition,[1],90%
same,inhibition,[3],< 10%
same,inhibition,[4],< 10%
same,inhibition,[5],< 10%
same,pIC50,Coagulation factor XII,4.39
same,inhibition,[6],< 10%
same,solubility,[2],1.5 µg/mL
CN(C)CCNC(=O)c1cc2cc(Cl)cc(Cl)c2oc1=O,inhibition,[1],29%
same,solubility,[2],2200 µg/mL
CN(C)CCNC(=O)c1cc2cc(Cl)cc(Br)c2oc1=O,inhibition,[1],26%
same,solubility,[2],2400 µg/mL
O=C(Nc1cc(Cl)ccc1O)c1cc2cc(Cl)cc(Br)c2oc1=O,inhibition,[1],99%
same,inhibition,[3],< 10%
same,inhibition,[4],< 10%
same,inhibition,[5],< 10%
same,pIC50,Coagulation factor XII,5.30
same,inhibition,[6],< 10%
same,solubility,[2],0.1 µg/mL
CCN(CC)Cc1ccc2oc(=O)c(C(=O)Nc3ccccc3)cc2c1,inhibition,[1],14%
same,solubility,[2],2900 µg/mL
O=C(Nc1ccccc1)c1cc2cc(CO)ccc2oc1=O,inhibition,[1],14%
same,solubility,[2],52 µg/mL
O=C(Nc1ccccc1)c1cc2cc(CN3CCCCC3)ccc2oc1=O,inhibition,[1],28%
same,solubility,[2],700 µg/mL
O=C(Nc1ccccc1)c1cc2cc(Cl)cc(Br)c2oc1=O,inhibition,[1],90%
same,inhibition,[3],< 10%
same,inhibition,[4],< 10%
same,inhibition,[5],< 10%
same,pIC50,Coagulation factor XII,4.80
same,inhibition,[6],< 10%
same,solubility,[2],0.59 µg/mL
NCCNC(=O)c1cc2cc(Cl)cc(Br)c2oc1=O.O=C(O)C(F)(F)F,inhibition,[1],23%
same,solubility,[2],61900 µg/mL
O=C(NCCN1CCOCC1)c1cc2cc(Cl)cc(Br)c2oc1=O,inhibition,[1],17%
same,solubility,[2],400 µg/mL
